# Assay results reported in PMC4129520 (Neuron, 2014).
# Key:
# γ-secretase [1] = assay: GM1-bound Aβ in TBS-Tx extracts of 3 mo J20 tg mice after Compound E; assay type: in vivo, mouse
# Outline: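 3-month J20 transgenic mice were injected with test compound or vehicle, and brains were harvested 2.5 h or 5 h later. Brains were Dounce-homogenized in ice-cold TBS (20 mM Tris-HCl, 150 mM NaCl, pH 7.4) with protease inhibitors and spun 175,000 g for 30 min at 4 °C. The pellet was re-extracted the same way in TBS-1% Triton-X. Both extracts underwent R1282 IP, then WB: 3D6+6E10+266+2G3+21F12 for Aβ, CTβ for GM1. N=4 vehicle mice; mean ± SEM; 2-way ANOVA with Bonferroni post-test.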
# γ-secretase [2] = details: ref Hong et al., 2011; cited from earlier work
compound,measurement,setting,value
C[C@H](NC(=O)Cc1cc(F)cc(F)c1)C(=O)N[C@H]1N=C(c2ccccc2)c2ccccc2N(C)C1=O [Compound E],Levels of GM1-bound Aβ in TBS-Tx,"γ-secretase [1]; 3 mo J20 tg mice, brains harvested 2.5 h or 5 h after injection, N=3 and 4 mice",decreased
same,Effect on total GM1 levels in the brain,γ-secretase [1]; data not shown,no effect
same,t1/2 of decline in brain ISF Aβ,γ-secretase [2],~ 2 h
